The text below walks through data of ChEMBL document CHEMBL3232705, “Discovery of isoquinolinone indole acetic acids as antagonists of chemoattractant receptor homologous molecule expressed on Th2 cells (CRTH2) for the treatment of allergic inflammatory diseases” (J Med Chem, 2014).

Data set [1] concerns the target T1, Prostaglandin D2 receptor 2 (Homo sapiens, UniProt Q9Y5Y4).
T1 sequence (Q9Y5Y4 whole entry): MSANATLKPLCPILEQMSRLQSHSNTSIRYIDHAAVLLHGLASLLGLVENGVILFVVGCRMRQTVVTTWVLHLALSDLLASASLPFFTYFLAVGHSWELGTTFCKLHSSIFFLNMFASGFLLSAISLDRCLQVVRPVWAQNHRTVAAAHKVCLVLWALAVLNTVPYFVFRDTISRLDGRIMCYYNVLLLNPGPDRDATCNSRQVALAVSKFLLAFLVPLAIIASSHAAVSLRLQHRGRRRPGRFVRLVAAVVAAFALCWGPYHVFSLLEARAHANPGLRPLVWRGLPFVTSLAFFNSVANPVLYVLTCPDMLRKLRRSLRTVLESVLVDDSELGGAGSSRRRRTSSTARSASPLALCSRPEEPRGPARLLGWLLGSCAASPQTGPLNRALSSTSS
The data set is described as follows: Antagonist activity at human recombinant CRTh2 expressed in CHO-K1 cells by cAMP TR FRET assay. In kind it is functional, cell-based.

Data set [2] deals with Mus musculus. The data set can be described thus: Antiallergic inflammatory activity in oxazolone induced contact hypersensitivity mouse model assessed as reduction ear swelling at 3 mg/kg, po prior to oxazolone and 7 hrs post challenge measured after 24 hrs. In kind it is functional. Summed up:
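Mice sensitized on the shaved abdomen with 2% oxazolone in ethanol one week before challenge. Dosed orally 1 h before the left ear was challenged with 10 μL of 2% oxazolone (ethanol on the right ear as control), then redosed 7 h after challenge. Ear thickness measured by micrometer; swelling taken as 24 h post-challenge minus pre-challenge thickness. Unpaired t test.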

A short description of data set [3]: Drug excretion in dog feces assessed as drug recovery at 5 mg/kg, iv measured after 24 hrs by LC-MS analysis. The class given is ADME, organism-based, Canis lupus familiaris. Also on record: dose 5 mg/kg, route intravenous. Particulars: faeces, read-out: Drug recovery. Summed up: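 Dogs given a single intravenous dose of 5 mg/kg; unchanged parent drug measured in the feces.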

Data set [4] in a line: Clearance in monkey at 2 mg/kg, iv. In kind it is ADME, organism-based, Macaca mulatta. Further details: dose 2 mg/kg, route intravenous. Conditions: rhesus monkey, in vivo. Summed up: (§1)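 Single intravenous dose of 2 mg/kg and single oral dose of 10 mg/kg, given separately, in rat, dog and monkey. Clearance and half-life taken from the iv arm; Cmax from the oral arm.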
Data set [5] has as its system Hepatocyte. The data set is described as follows: In vitro intrinsic biliary clearance in sandwich cultured rat hepatocytes measured. The class given is ADME, cell-based, Bile. Summed up: (§2)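 Sandwich-cultured hepatocytes incubated with substrate at 1–50 μM (rat) or 1–10 μM (human), with and without Ca2+. Biliary excretion taken as the difference in cellular accumulation between the two conditions. Intrinsic biliary clearance calculated as amount excreted into bile divided by substrate concentration over time.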

Data set [6] is described as follows: Half life in dog at 2 mg/kg, iv. In kind it is ADME, organism-based, Canis lupus familiaris. Also on record: dose 2 mg/kg, route intravenous. Conditions: in vivo. Summed up:
as §1

The nature of data set [7]: Volume of distribution at steady state in monkey at 2 mg/kg, iv. The class given is ADME, organism-based, Macaca mulatta. Also on record: dose 2 mg/kg, route intravenous. Conditions: rhesus monkey, in vivo, read-out: Vdss.
A short description of data set [8]: Metabolic clearance in monkey hepatocytes measured per 10^6 cells. The class given is ADME, cell-based, Macaca mulatta, Hepatocyte. Particulars: rhesus monkey, read-out: CLH.
Data set [9] is described as follows: Half life in monkey at 2 mg/kg, iv. Particulars: rhesus monkey, in vivo. In kind it is ADME, organism-based, Macaca mulatta. Further details: dose 2 mg/kg, route intravenous. Summed up:
as §1

A short description of data set [10]: Volume of distribution at steady state in dog at 2 mg/kg, iv. The class given is ADME, organism-based, Canis lupus familiaris. Also on record: dose 2 mg/kg, route intravenous. Particulars: in vivo, read-out: Vdss.
A short description of data set [11]: Drug excretion in rat bile assessed as drug recovery at 5 mg/kg, iv measured after 24 hrs by LC-MS analysis. The class given is ADME, organism-based. Further details: dose 5 mg/kg, route intravenous. Particulars: read-out: Drug recovery. The procedure, abridged: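 Bile duct-cannulated rats given a single iv dose of 5 mg/kg; parent drug recovered in bile and urine over 24 h.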

For data set [12], the system named is Hepatocyte. The data set can be described thus: In vitro intrinsic biliary clearance in sandwich cultured human hepatocytes measured. The class given is ADME, cell-based, Bile. The procedure, abridged: as §2
Data set [13] can be described thus: Cmax in dog at 10 mg/kg, po. Also on record: dose 10 mg/kg, route oral. Conditions: in vivo. The class given is ADME, organism-based, Canis lupus familiaris. Summed up:
as §1

The nature of data set [14]: Cmax in monkey at 10 mg/kg, po. Further details: dose 10 mg/kg, route oral. Particulars: rhesus monkey, in vivo. In kind it is ADME, organism-based, Macaca mulatta. The procedure, abridged: as §1
A short description of data set [15]: Oral bioavailability in monkey at 10 mg/kg. The class given is ADME, organism-based, Macaca mulatta. Conditions: rhesus monkey, in vivo.
Data set [16] relates to Rattus norvegicus. The data set is described as follows: In vivo intrinsic biliary clearance in rat. The class given is ADME, organism-based, Bile.
The nature of data set [17]: Oral bioavailability in dog at 10 mg/kg. The class given is ADME, organism-based, Canis lupus familiaris. Particulars: in vivo.
Data set [18] is described as follows: Metabolic clearance in dog hepatocytes measured per 10^6 cells. The class given is ADME, cell-based, Canis lupus familiaris, Hepatocyte. Particulars: read-out: CLH.
The nature of data set [19]: Metabolic clearance in rat hepatocytes measured per 10^6 cells. In kind it is ADME, cell-based, Hepatocyte. Particulars: read-out: CLH.
Data set [20] in a line: Plasma clearance in rat at 5 mg/kg, iv measured after 24 hrs by LC-MS analysis. Also on record: dose 5 mg/kg, route intravenous. The class given is ADME, organism-based. Summed up: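 Bile duct-cannulated rats received a single iv dose of 5 mg/kg. Average plasma clearance was determined, and parent drug was quantified in bile and urine collected over 24 h.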
The nature of data set [21]: Clearance in dog at 2 mg/kg, iv. The class given is ADME, organism-based, Canis lupus familiaris. Further details: dose 2 mg/kg, route intravenous. Particulars: in vivo. The procedure, abridged: as §1
For data set [22], the species on record is Rattus norvegicus. The data set can be described thus: Clearance in rat. Conditions: in vivo.
For data set [23], the system named is Rattus norvegicus. The data set can be described thus: Oral bioavailability in rat. Particulars: in vivo.
A short description of data set [24]: Clearance in rat at 2 mg/kg, iv and 10 mg/kg, po. The class given is ADME, organism-based. Particulars: in vivo.
The nature of data set [25]: Oral bioavailability in rat at 10 mg/kg. In kind it is ADME, organism-based. Conditions: in vivo.
For data set [26], the system named is Mus musculus. The data set is described as follows: Antiallergic activity in house dust mite-induced allergic airway disease BALB/c mouse model assessed as reduction in airway inflammation at 1 mg/kg, ip qd after 17 days. Further details: dose 1 mg/kg. The class given is functional, organism-based.

Calls of active or inactive are those of the source. The calls are words filed in the database; no cut-off is given here.

The term IC50 denotes the midpoint of a concentration-inhibition curve. In the case of `Cc1c(Cc2ccc(=O)n(CCCC(F)(F)F)c2)c2cc(F)ccc2n1CC(=O)O`, the IC50 in data set [1] is 150 nM.
As for `Cc1c(Cc2ccc(=O)n(CCCC(F)(F)F)n2)c2cc(F)ccc2n1CC(=O)O`, in data set [1], the IC50 amounted to 11 nM.
Usually inhibition in vivo stands for the relative decrease from the control value, in per cent. Consider `Cc1c(-c2cn(CC(C)(C)C)c(=O)c3ccccc23)c2cc(F)ccc2n1CC(=O)O`, for which the inhibition in vivo at 3 mg/kg in data set [2] is 47.4%.
On to `Cc1c(-c2ccc(=O)n(Cc3c(F)cccc3F)c2)c2ccccc2n1CC(=O)O`, for which the IC50 in data set [1] came out at 21 nM.
For `Cc1c(Cc2ccc(=O)n(Cc3cc(F)ccc3F)n2)c2cc(F)ccc2n1CC(=O)O`, the IC50 in data set [1] was 2 nM.
What is called half-life is how long it takes for the measured level to halve. Broadly, the Cmax is the peak of the concentration-time curve. As usually defined, the bioavailability is dose-corrected exposure relative to a reference, in per cent. In the case of `Cc1c(Cc2ccc(=O)n(Cc3ccc(F)cc3F)n2)c2cc(F)ccc2n1CC(=O)O`, the dose excreted at 24 h in data set [3] was above 90%; in data set [11], 27%. Also, the clearance was found to be 21 mL/min/kg in [4], 14 mL/min/kg in data set [20] and 20 mL/min/kg in data set [21]. Also, the values for the CLH in data set [5] and in [12] were below 2.6 µL/min/µg and below 1 µL/min/µg, respectively. Further, the half-life in [6] and in data set [9] was 2.3 h in each case. For the same compound, the Vd in data set [7] and in data set [10] was 0.4 L/kg each time. Moreover, the hepatocyte CLint in data set [8], in [18] and in data set [19] was below 5 µL/min/1e6 cells each time. In addition, the Cmax was 716 ng/mL in [13] and 246 ng/mL in [14]. The bioavailability was found to be 12% in [15] and 8% in data set [17]. Further, the CL in data set [16] turned out to be 3.8 mL/min/kg.
Take `Cc1c(-c2cn(CC(F)(F)F)c(=O)c3ccccc23)c2cc(F)ccc2n1CC(=O)O`: the clearance in data set [22] worked out at 20 mL/min/kg. In data set [2], the inhibition in vivo at 3 mg/kg is 32.8%. Besides, in data set [23], the bioavailability worked out at 35%.
With `Cc1c(-c2cn(CCCC(F)(F)F)c(=O)c3ccccc23)c2cc(F)ccc2n1CC(=O)O`, the clearance in data set [22] came out at 35 mL/min/kg. In [2], the inhibition in vivo at 3 mg/kg was found to be 30.4%. The IC50 in data set [1] is 1 nM. In addition, the bioavailability in [23] was below 5%.
Consider `Cc1c(-c2cn(Cc3ccccc3)c(=O)c3ccccc23)c2cc(F)ccc2n1CC(=O)O`, for which the IC50 in data set [1] amounted to 14 nM.
`COc1ccc2c(c1)c(-c1ccc(=O)n(CC(F)(F)F)c1)c(C)n2CC(=O)O`: the IC50 in data set [1] is 2000 nM.
Regarding `Cc1c(-c2ccc(=O)n(CC(F)(F)F)c2)c2cc(F)ccc2n1CC(=O)O`, the IC50 in [1] was found to be 84 nM.
In the case of `Cc1c(-c2ccc(OCCCC(F)(F)F)nc2)c2cc(F)ccc2n1CC(=O)O`, the 50% inhibitory concentration (IC50) in [1] was 689 nM.
Turning to `Cc1c(Cc2ccc(=O)n(Cc3ccc(F)cc3)n2)c2cc(F)ccc2n1CC(=O)O`, the IC50 in [1] turned out to be 6 nM.
As to `Cc1c(-c2ccc(=O)n(Cc3c(F)cccc3F)c2)c2cc(F)ccc2n1CC(=O)O`, in data set [1], the IC50 was determined as 6 nM.
Turning to `Cc1c(-c2ccc(=O)n(CCCC(F)(F)F)c2)c2cc(F)ccc2n1CC(=O)O`, the IC50 in [1] was 16 nM.
Same read-out and setting: the figure for `Cc1c(Cc2ccc(=O)n(Cc3cccc(F)c3)n2)c2cc(F)ccc2n1CC(=O)O` is 8 nM.
Turning to `Cc1c(Cc2ccc(=O)n(Cc3ccc(F)cc3F)c2)c2cc(F)ccc2n1CC(=O)O`, the IC50 in data set [1] worked out at 4 nM. Also, the clearance in [24] was determined as 32 mL/min/kg. Moreover, the bioavailability in [25] was determined as 4%.
On to `Cc1c(Cc2ccc(=O)n(CC(F)(F)F)n2)c2cc(F)ccc2n1CC(=O)O`, for which, in data set [1], the IC50 came out at 18 nM.
As for `C[C@@H]1C[C@H]2[C@@H]3CCC4=CC(=O)C=C[C@]4(C)[C@@]3(F)[C@@H](O)C[C@]2(C)[C@@]1(O)C(=O)CO`, in data set [26], the inhibition entry is “Active”.
Turning to `Cc1c(-c2ccc(=O)n(Cc3ccccc3)c2)c2cc(F)ccc2n1CC(=O)O`, in [24], the clearance is 15 mL/min/kg. This compound registered a bioavailability in [25] below 10%.
For `Cc1c(-c2cn(CC(F)(F)F)c(=O)c3c2CCCC3)c2cc(F)ccc2n1CC(=O)O`, the IC50 in data set [1] worked out at 1000 nM.
Take `Cc1c(-c2cn(Cc3ccccc3)c(=O)c3c2CCCC3)c2cc(F)ccc2n1CC(=O)O`: the IC50 in data set [1] turned out to be 192 nM.
With `Cc1c(-c2ccc(=O)n(Cc3ccc(F)cc3F)c2)c2cc(F)ccc2n1CC(=O)O`, the IC50 in data set [1] was determined as 17 nM.
The same measure, in the same setting: the same measure for `Cc1c(-c2ccc(=O)n(C(C)C)c2)c2ccccc2n1CC(=O)O`: 556 nM.
With `Cc1c(Cc2ccc(=O)n(CC(F)(F)F)c2)c2cc(F)ccc2n1CC(=O)O`, the IC50 in data set [1] was found to be 52 nM. The clearance in [24] was determined as 7 mL/min/kg. This compound also displayed a bioavailability in data set [25] of 20%.
In the case of `Cc1c(-c2ccc(=O)n(Cc3cccc(F)c3F)c2)c2cc(F)ccc2n1CC(=O)O`, the IC50 in data set [1] amounted to 0.8 nM.
On the same count and under the same terms, the same measure for `Cc1c(-c2ccc(=O)n(CC(F)(F)F)c2)c2cc(Cl)ccc2n1CC(=O)O`: 148 nM; for `Cc1ccc2c(c1)c(-c1ccc(=O)n(CC(F)(F)F)c1)c(C)n2CC(=O)O`: 1120 nM.
Turning to `Cc1c(-c2ccc(=O)n(C(C)C)c2)c2cc(Cl)ccc2n1CC(=O)O`, the IC50 in data set [1] stood at 195 nM.
`Cc1c(-c2ccc(=O)n(C(C)C)c2)c2cc(F)ccc2n1CC(=O)O`: the IC50 in data set [1] is 70 nM.
